This is an account of results in PubChem BioAssay.

Calls of active or inactive are those of the source.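 How the source made its calls, unless noted: active means current rise at least 3 SD above the untreated control mean in each of two repeat wells; inactive means the rest.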

Assay [1] is described as follows: nonspecific flux increase, KCNQ1-free cells – parental CHO cells, counter-screen for KCNQ1 potentiator project (AID 493006;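 active means duplicate-averaged activation above buffer control mean plus 5 SD of those controls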;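 on activation: fluorescence ratio of max minus min over baseline after K+ and Tl+ depolarization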). Particulars: parental CHO-K1 cells, FluxOR thallium flux, at 10 µM; hits give high values. Put shortly:
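Assay system: parental CHO-K1 cells lacking KCNQ1, loaded with FluxOR thallium dye; timing: dye 90 min RT, compound 20 min RT; signal: kinetic thallium-flux fluorescence; repeats: duplicate wells per compound, percent values averaged; benchmarks: buffer and R-L3 controls; reagent: Potassium/thallium depolarization pulse; read-out: fluorescence change ratio scaled 0% buffer, 100% R-L3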

In assay [2] the target is Potassium voltage-gated channel subfamily KQT member 1 (Homo sapiens) (UniProt P51787). Put plainly: enhancement of KCNQ1 channel thallium flux – FluxOR thallium flux, CHO cells, duplicates, confirmation (AID 493007;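 active means potentiation averaged over duplicate wells exceeding buffer-only control mean by more than 3 SD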;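 on outcome: cells depolarized by a potassium plus thallium sulfate stimulus after compound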). The conditions noted are these: KCNQ1 cell line, FluxOR thallium flux fluorescence, at 10 µM; hits give high values, % of reference activator effect, buffer zero. In a few lines:
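material = CHO cells stably expressing the KCNQ1 potassium channel | repeats = duplicate wells per compound | measure = percent activation between buffer and R-L3 responses | signal = FluxOR thallium-flux fluorescence, kinetic read | schedule = FluxOR dye loading 90 min, compound exposure 20 min, room temperature | control set = buffer and R-L3 controls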

For assay [3], the target named is Potassium voltage-gated channel subfamily KQT member 2 (Rattus norvegicus) (UniProt O88943). The assay is described as follows: KCNQ2 thallium flux enhancement – KCNQ2-CHO-K1 cells, selectivity assay for KCNQ1 potentiator project (AID 493009;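 active means mean duplicate potentiation above the buffer control mean plus 5 SD of buffer wells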;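 further: assay conditions were tuned for KCNQ1 rather than KCNQ2 modulators; signal is max minus min fluorescence divided by baseline after thallium stimulus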). The conditions noted are these: FluxOR thallium flux fluorescence, at 10 µM; hits give high values, scaled: buffer 0, activator control 100.

Assay [4] has as its target Potassium voltage-gated channel subfamily KQT member 1 (Homo sapiens) (UniProt P51787). Put plainly: KCNQ1 activators by electrophysiology – IonWorks patch clamp, KCNQ1-CHO cells, orthogonal assay for KCNQ1 potentiator project, confirmation (AID 493184). Particulars: automated patch clamp current, at 10 µM; hits give high values. Put shortly: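 Assay system – CHO cells carrying KCNQ1 · Medium – pH 7.4 external bath · Probe or stimulus – depolarizing pulse to +40 mV from -90 mV · Compound dosing – one dose, 10 µM final · Measured by – automated perforated-patch electrophysiology · Measure – % potentiation of steady-state current relative to pre-compound · Repeats – two replicates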
(In general: Patch clamp records ionic current or voltage across a cell membrane.)

Chain of Potassium voltage-gated channel subfamily KQT member 1 (Homo sapiens) (P51787 whole entry, looked up): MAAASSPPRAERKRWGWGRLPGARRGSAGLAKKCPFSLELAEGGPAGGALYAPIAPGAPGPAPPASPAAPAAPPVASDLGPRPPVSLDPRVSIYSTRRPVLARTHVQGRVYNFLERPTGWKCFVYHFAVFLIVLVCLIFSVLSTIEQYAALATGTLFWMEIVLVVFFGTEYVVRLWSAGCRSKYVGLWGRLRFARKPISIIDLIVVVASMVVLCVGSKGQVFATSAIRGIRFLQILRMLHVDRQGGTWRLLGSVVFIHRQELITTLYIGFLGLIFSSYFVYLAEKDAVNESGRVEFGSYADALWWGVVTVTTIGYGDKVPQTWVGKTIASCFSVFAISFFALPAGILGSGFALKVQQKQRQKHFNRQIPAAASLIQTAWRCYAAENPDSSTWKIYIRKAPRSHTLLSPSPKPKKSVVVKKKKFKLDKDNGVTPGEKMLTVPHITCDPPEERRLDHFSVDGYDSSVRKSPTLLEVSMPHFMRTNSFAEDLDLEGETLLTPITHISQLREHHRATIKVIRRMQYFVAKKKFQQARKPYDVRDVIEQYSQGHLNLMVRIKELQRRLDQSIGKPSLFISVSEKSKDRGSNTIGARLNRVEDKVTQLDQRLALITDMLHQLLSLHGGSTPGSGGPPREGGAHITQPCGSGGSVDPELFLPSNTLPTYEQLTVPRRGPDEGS
Chain of Potassium voltage-gated channel subfamily KQT member 2 (Rattus norvegicus) (O88943 whole entry, looked up): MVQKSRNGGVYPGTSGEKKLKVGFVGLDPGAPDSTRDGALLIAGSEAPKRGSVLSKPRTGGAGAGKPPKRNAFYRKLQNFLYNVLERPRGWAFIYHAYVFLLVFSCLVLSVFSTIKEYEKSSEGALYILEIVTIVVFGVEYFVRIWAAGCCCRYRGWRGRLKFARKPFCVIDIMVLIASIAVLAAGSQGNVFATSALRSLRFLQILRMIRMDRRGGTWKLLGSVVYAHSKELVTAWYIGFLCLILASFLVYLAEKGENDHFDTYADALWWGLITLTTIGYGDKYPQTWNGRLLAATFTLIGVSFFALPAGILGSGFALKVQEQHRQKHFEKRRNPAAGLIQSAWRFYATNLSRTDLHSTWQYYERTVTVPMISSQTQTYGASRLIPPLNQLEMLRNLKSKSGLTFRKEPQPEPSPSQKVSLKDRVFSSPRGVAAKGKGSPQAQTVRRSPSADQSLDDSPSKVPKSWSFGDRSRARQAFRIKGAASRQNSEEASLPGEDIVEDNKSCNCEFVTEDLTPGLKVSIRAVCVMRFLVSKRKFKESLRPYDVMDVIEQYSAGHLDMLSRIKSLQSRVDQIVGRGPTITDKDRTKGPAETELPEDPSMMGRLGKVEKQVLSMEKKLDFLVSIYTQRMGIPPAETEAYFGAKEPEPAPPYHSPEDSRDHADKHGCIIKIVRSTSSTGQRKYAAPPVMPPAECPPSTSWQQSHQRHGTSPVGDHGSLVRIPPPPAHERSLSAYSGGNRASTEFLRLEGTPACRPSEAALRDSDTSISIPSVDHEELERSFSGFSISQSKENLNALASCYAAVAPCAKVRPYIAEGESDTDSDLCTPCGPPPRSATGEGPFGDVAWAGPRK

For `CCCCCn1c(=S)[nH]c2ncccc2c1=O`, the activation in assay [1] was 206% (active). Besides, the potentiation is 39.5% (active) in assay [2] and 200% (active) in assay [3]. In addition, the result in assay [4] was inactive.

Turning to `CCOC(=O)Cn1c(=S)[nH]c2c(oc3ccc(Cl)cc32)c1=O`, the activation in assay [1] was 226% (active). Further, the results for the potentiation in assay [2] and in assay [3] were 36% (active) and 218% (active), respectively. Moreover, the outcome in assay [4] was inactive.

With `O=C(Nc1nnc(-c2ccc3c(c2)CCCC3)o1)c1ccccc1Cl`, the activation in assay [1] is 184% (active). Also, the figures for the potentiation in assay [2] and in assay [3] were 83% (active) and 267% (active), respectively. The outcome in assay [4] was inactive.

Regarding `CSc1nc(C)cc(OCC(=O)N/N=C/c2ccccc2O)n1`, the outcome in assay [1], in assay [2], in assay [3] and in assay [4] was inactive.

In the case of `Cc1cccc(/C=C/C(=O)c2cc(Br)ccc(=O)c2O)c1`, the activation in assay [1] is 170% (active). The potentiation in assay [2] is 90% (active); in assay [3] it was 254% (active). Further, in assay [4], the outcome was inactive.

For the compound `COc1ccccc1C(=O)NNC(=O)C(=O)Nc1ccc(C)c(Cl)c1`, the activation in assay [1] was 552% (active). The potentiation is 235% (active) in assay [2] and 512% (active) in assay [3]. For the same compound, in assay [4], the result was inactive.

As to `Cc1ccc(-c2nc3ccc(Cl)cc3c(=O)n2O)cc1`, the activation in assay [1] is 558% (active). Moreover, the potentiation in assay [2] was 221% (active); in assay [3], 523% (active). Moreover, in assay [4], the result was inactive.

On to `Cc1[nH]n2c(=O)cc(C(C)(C)C)nc2c1-c1ccccc1`, for which the activation in assay [1] is 227% (active). Further, the potentiation is 33.5% (active) in assay [2] and 224% (active) in assay [3]. Further, the outcome in assay [4] was inactive.

As to `CN(CC(=O)Nc1c(Cl)cccc1Cl)C(=O)c1n[nH]c2ccccc12`, the result in assay [1], in assay [2], in assay [3] and in assay [4] was inactive.

For the compound `Cc1nn(-c2ccccc2)c2nc(C(Cl)(Cl)Cl)[nH]c(=O)c12`, in assay [1], the activation was 145% (active). The outcome in assay [2], in assay [3] and in assay [4] was inactive.

Regarding `Cc1ccc(-c2ccc(C3C(C#N)=C(N)Oc4n[nH]c(C)c43)o2)cc1` (stereo not given), the outcome in assay [1], in assay [2], in assay [3] and in assay [4] was inactive.

As to `O=C(Nc1nnc(C2=COCCO2)o1)c1ccc(Br)cc1`, in assay [1], the activation was 142% (active). Moreover, the potentiation in assay [2] is 18% (active); in assay [3], 169% (active). In assay [4], the result was inactive.

On to `CC(C)(C)C(=O)NC1CC2CCCC(C1)N2C(=O)Nc1ccccc1` (stereo not given), for which the result in assay [1], in assay [2], in assay [3] and in assay [4] was inactive.

Regarding `C=CCN(CC=C)C(=S)NC(=O)c1ccc(OC)c(Br)c1`, the activation in assay [1] was 506% (active). Besides, the figures for the potentiation in assay [2] and in assay [3] were 199% (active) and 474% (active), respectively. The outcome in assay [4] was inactive.

In the case of `Cc1cc(/C=N/NC(=O)c2nn(C)cc2Cl)c(C)n1-c1cccc(Br)c1`, the result in assay [1], in assay [2], in assay [3] and in assay [4] was inactive.

As to `Cc1ccc2nc(NC(=S)NC(=O)c3cccs3)sc2c1`, the activation in assay [1] was 168% (active). The potentiation in assay [2] is 66% (active); in assay [3] it was 158% (active). For the same compound, in assay [4], the outcome was inactive.

With `Cc1ccc(-c2nc3ccccc3o2)cc1NC(=S)NC(=O)c1cc2ccccc2o1`, the outcome in assay [1], in assay [3] and in assay [4] was inactive. Also, the potentiation in assay [2] is 21.5% (active).

With `CCn1c(=S)[nH]c2sc3c(c2c1=O)CCCC3`, the activation in assay [1] is 338% (active). Also, the potentiation in assay [2] was 149% (active); in assay [3], 383% (active). The result in assay [4] was inactive.

In the case of `Cc1ccc(CSc2nc3ccccc3c(=O)n2CCCC(=O)NCc2ccco2)cc1`, the result in assay [1], in assay [2], in assay [3] and in assay [4] was inactive.

Consider `Cc1ccc(NC(=O)C(=O)NNC(=O)c2ccccc2C)cc1Cl`, for which the activation in assay [1] is 304% (active). The results for the potentiation in assay [2] and in assay [3] were 112% (active) and 400% (active), respectively. Further, the result in assay [4] was inactive.

As to `C/C(=C/CCC(C)[C@H]1CC[C@@]2(C)C3=C(CC[C@]12C)[C@@]1(C)CCC(=O)C(C)(C)[C@@H]1CC3)C(=O)O` (stereo not given in full), in assay [1], the activation is 829% (active). Further, the figures for the potentiation in assay [2] and in assay [3] were 298% (active) and 680% (active), respectively. In assay [4], the result was inactive.

As for `COc1cccc(/C=N/NC(=O)C(C)n2nc(C)c([N+](=O)[O-])c2C)c1O` (stereo not given), the outcome in assay [1], in assay [2], in assay [3] and in assay [4] was inactive.

Regarding `CC(=O)c1cccc(NC(=S)NC(=O)c2ccc(Cl)cc2)c1`, the result in assay [1], in assay [2], in assay [3] and in assay [4] was inactive.

Regarding `Cc1nc(SC(C)C(=O)c2c(N)n(C)c(=O)n(C)c2=O)c2c(C)c(C)sc2n1` (stereo not given), the activation in assay [1] is 199% (active). Moreover, the potentiation is 86% (active) in assay [2] and 256% (active) in assay [3]. The result in assay [4] was inactive.

For the compound `Cc1nonc1NC(=O)OC1CCCCC1`, the result in assay [1], in assay [2], in assay [3] and in assay [4] was inactive.

In the case of `CCN(C(=O)COC(=O)c1ccccc1Nc1cccc(C)c1C)C1CCS(=O)(=O)C1` (stereo not given), the result in assay [1], in assay [2], in assay [3] and in assay [4] was inactive.

In the case of `CSc1ccccc1C(=O)NC1CCCc2ccccc21` (stereo not given), the outcome in assay [1], in assay [2], in assay [3] and in assay [4] was inactive.

Consider `COC(=O)c1sc(NC(=S)NC(=O)c2ccc(C)cc2)nc1C`, for which, in assay [1], the activation is 172% (active). In addition, the figures for the potentiation in assay [2] and in assay [3] were 50.5% (active) and 188% (active), respectively. The result in assay [4] was inactive.

As for `Cc1cc(NS(=O)(=O)c2ccc(NC(=O)C(C)Oc3ccccc3Cl)cc2)no1` (stereo not given), the result in assay [1], in assay [2], in assay [3] and in assay [4] was inactive.

Turning to `O=C(COC(=O)c1ccccc1)Nc1ccccc1N1CCOCC1`, the outcome in assay [1], in assay [2], in assay [3] and in assay [4] was inactive.
